{
  "source": "ChEMBL document CHEMBL1649392",
  "about": "“Synthesis of substituted 3-amino-N-phenyl-1H-indazole-1-carboxamides endowed with antiproliferative activity” (Eur J Med Chem, 2011)",
  "key": {"[1]": {"test_system": "K562", "experiment": "Induction of cell cycle arrest in human K562 cells assessed as decrease in accumulation at G2/M phase at 40 uM after 24 hrs by flow cytometric analysis", "assay_type": "functional, cell-based", "procedure,_shortened": "(§1)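 K562 myeloblastic leukemia cells cultured 24 h with compound at 20, 40 or 60 µM, or untreated. Cells washed in ice-cold PBS and resuspended at 10⁶/mL in hypotonic propidium iodide (50 µg/mL) with 0.03% Nonidet P-40 in 0.1% sodium citrate. After 30 min, DNA content read by flow cytometry; sub-G0/G1, G0/G1, S and G2/M fractions scored.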"}, "[2]": {"test_system": "K562", "experiment": "Induction of apoptosis in human K562 cells assessed as increase in hypophosphorylated Rb level at 60 uM after 1.5 hrs by flow cytometric assay", "assay_type": "functional, cell-based", "procedure,_shortened": "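K562 cells treated with or without 60 µM compound. 1.5 × 10⁶ cells washed in PBS, fixed and permeabilized 20 min in Cytofix/Cytoperm, then washed in Perm/Wash buffer. Stained 30 min at 4 °C with FITC anti-total pRb or PE anti-hypophosphorylated pRb mAbs, washed, and analysed by flow cytometry.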"}, "[3]": {"experiment": "Cytotoxicity in HFF cells after 72 hrs by trypan blue exclusion assay", "assay_type": "cell-based", "details": "human", "procedure,_shortened": "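Human normal fibroblasts, 2 × 10⁵ per well, seeded in RPMI 1640 with 10% fetal calf serum plus penicillin and streptomycin at 37 °C under CO₂. Compound added after 24 h. Living cells counted at 72 h by trypan blue exclusion, expressed as percent of control proliferation; GI50 derived.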"}, "[4]": {"test_system": "K562", "experiment": "Induction of cell cycle arrest in human K562 cells assessed as increase in accumulation at G0/G1 phase at 60 uM after 24 hrs by flow cytometric analysis", "assay_type": "functional, cell-based", "procedure,_shortened": "as §1"}},
  "note": "Calls of active or inactive are those of the source. The rule behind the calls is not given here.",
  "data": [
    {"smiles": "Nc1nn(C(=O)Nc2ccc(Cc3ccccc3)cc2)c2ccc(Cl)cc12", "values": [
      {"measurement": "Activity", "setting": "[1]", "result": "Active"},
      {"measurement": "Activity", "setting": "[2]", "result": "Active"},
      {"measurement": "GI50 at 72 h", "setting": "[3]", "result": 36, "unit": "µM"},
      {"measurement": "Activity", "setting": "[4]", "result": "Active"}
    ]}
  ]
}
